By ED50 is commonly meant the midpoint of the dose-response relation. The TD50 is the 50% point of the dose-response relation for the toxic effect studied.

For data set [1], the system named is Mus musculus. Kind of data set: Anticonvulsant activity in Swiss mouse assessed as protection against seizures at 100 mg/kg, ip dosed 0.5 hrs before initiation of maximal electroconvulsions by maximal electroshock test. The class given is functional. The procedure, abridged:
(§1)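 Mice were dosed i.p. at a fixed 300 or 100 mg/kg (6 Hz: 100 mg/kg only). Protection was then scored against MES, sc PTZ or 6 Hz seizures at pretreatment times of 0.25, 0.5, 1 and 2 h. Groups were four mice, scored as number protected / number tested. This also gives the time course and time of peak effect.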
(In general: Protection in the maximal electroshock model is a classic sign of anticonvulsant action.)

Data set [2] has as its system Mus musculus. The data set can be described thus: Anticonvulsant activity in Swiss mouse assessed as protection against seizures at 300 mg/kg, ip dosed 0.25 hrs before initiation of maximal electroconvulsions by maximal electroshock test. The class given is functional. The procedure, abridged:
as §1

The subject of data set [3] is Mus musculus. Kind of data set: Anticonvulsant activity in Swiss mouse assessed as protection against seizures at 300 mg/kg, ip dosed 1 hr before initiation of maximal electroconvulsions by maximal electroshock test. The class given is functional. An outline of the steps: as §1
The subject of data set [4] is Mus musculus. The data set can be described thus: Anticonvulsant activity in Swiss mouse assessed as protection against seizures at 100 mg/kg, ip dosed 2 hrs before initiation of maximal electroconvulsions by maximal electroshock test. It is filed as functional. The procedure, abridged: as §1
Data set [5] relates to Mus musculus. Kind of data set: Anticonvulsant activity in Swiss mouse assessed as protection against seizures at 300 mg/kg, ip dosed 2 hrs before initiation of maximal electroconvulsions by maximal electroshock test. It is filed as functional. An outline of the steps:
as §1

In data set [6] the test system is Mus musculus. Kind of data set: Anticonvulsant activity in Swiss mouse assessed as protection against seizures at 300 mg/kg, ip dosed 0.5 hrs before initiation of maximal electroconvulsions by maximal electroshock test. The class given is functional. An outline of the steps:
as §1

The test system of data set [7] is Mus musculus. Kind of data set: Anticonvulsant activity in ip dosed Swiss mouse assessed as protection against seizures measured at 0.25 hrs of time to peak effect by maximal electroshock test. It is filed as functional. An outline of the steps:
(§2)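 Median effective doses (ED50, mg/kg) were determined i.p. in mice at the time of peak effect in the MES, sc PTZ or 6 Hz tests. Only compounds giving at least 50% protection at 100 mg/kg in that test were taken forward.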

Data set [8] has as its system Mus musculus. Kind of data set: Anticonvulsant activity in Swiss mouse assessed as protection against seizures at 100 mg/kg, ip dosed 1 hr before initiation of maximal electroconvulsions by maximal electroshock test. It is filed as functional. An outline of the steps: as §1
Data set [9] relates to Mus musculus. Kind of data set: Anticonvulsant activity in Swiss mouse assessed as protection against seizures at 100 mg/kg, ip dosed 0.25 hrs before initiation of maximal electroconvulsions by maximal electroshock test. The class given is functional. An outline of the steps: as §1
Data set [10] has as its system Mus musculus. The data set can be described thus: Anticonvulsant activity in ip dosed Swiss mouse assessed as protection against seizures measured at 0.5 hrs of time to peak effect by maximal electroshock test. The class given is functional. An outline of the steps: as §2
For data set [11], the system named is Mus musculus. Kind of data set: Anticonvulsant activity in ip dosed Swiss mouse assessed as protection against seizures measured at 0.5 hrs of time to peak effect by 6 Hz test by 6 Hz psychomotor seizure test. The class given is functional. The procedure, abridged: as §2
Data set [12] has as its system Mus musculus. Kind of data set: Anticonvulsant activity in ip dosed Swiss mouse assessed as protection against seizures measured at 0.5 hrs of time to peak effect by subcutaneous pentylenetetrazole seizure test. It is filed as functional. The procedure, abridged: as §2
For data set [13], the species on record is Mus musculus. Kind of data set: Protective index, ratio of neurotoxic TD50 in Swiss mouse by Chimney test to anticonvulsant ED50 in Swiss mouse measured at 0.5 hrs of time to peak effect by maximal electroshock test. The procedure, abridged: (§3)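 Protective index was calculated as TD50 (chimney test, mouse, i.p.) divided by ED50 from the matching MES, sc PTZ or 6 Hz test, both taken at the time of peak effect.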

Data set [14] in a line: Toxicity in ip dosed Swiss mouse assessed as induction of motor performance impairment measured within 60 seconds measured at 0.5 hrs of time to peak effect by Chimney test. Particulars: in vivo. It is filed as organism-based. An outline of the steps: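 Neurotoxicity was measured i.p. in mice by the chimney test for motor impairment. It was given as the median neurotoxic dose (TD50, mg/kg) at the time of peak effect.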

The species named for data set [15] is Mus musculus. The data set can be described thus: Protective index, ratio of neurotoxic TD50 in Swiss mouse by Chimney test to anticonvulsant ED50 in Swiss mouse measured at 0.5 hrs of time to peak effect by 6 Hz test by 6 Hz psychomotor seizure test. The class given is functional. The procedure, abridged:
as §3

For the molecule `CC(C(=O)N1CCN(c2ccccc2)CC1)N1C(=O)CCC1=O` (racemic), the Activity is reported as 0% in data set [1]; 100% in [2]; 50% in data set [3]; 0% in data set [4]; 0% in data set [5]; 50% in data set [6]. The Activity in [8] came out at 0%; in data set [9], 50%. The ED50 in data set [7] was determined as 164 mg/kg.

As to `CC(C(=O)N1CCN(c2ccccc2Cl)CC1)N1C(=O)CCC1=O` (racemic), the Activity in [2] worked out at 0%; in data set [3], 25%; in [5], 0%; in data set [6] it was 0%.

With `CC(C(=O)N1CCN(c2ccc(Cl)cc2)CC1)N1C(=O)CCC1=O` (racemic), the Activity in [1] worked out at 25%; in [2] it was 100%; in [3] it was 0%; in data set [4] it was 0%; in data set [5], 0%; in data set [6] it was 100%. The Activity is on record as 0% in [8] and 50% in [9].

For the molecule `CC(C(=O)N1CCN(c2ccccc2F)CC1)N1C(=O)CCC1=O` (racemic), the Activity in data set [1] was found to be 0%; in [2], 100%; in data set [3] it was 50%; in data set [4], 0%; in data set [5] it was 25%; in [6] it was 50%. Moreover, the Activity was found to be 0% in data set [8] and 75% in data set [9]. Moreover, the ED50 in data set [7] amounted to 151 mg/kg.

`CC(C(=O)N1CCN(c2cccc(F)c2)CC1)N1C(=O)CCC1=O` (racemic): the Activity turned out to be 0% in [1]; 100% in data set [2]; 75% in [3]; 0% in data set [4]; 100% in [5]; 50% in data set [6]. Also, the Activity in data set [8] is given as 0%; in data set [9], 75%. Further, the ED50 in [7] is 137 mg/kg.

Turning to `CC(C(=O)N1CCN(c2ccc(F)cc2)CC1)N1C(=O)CCC1=O` (racemic), the Activity in [1] is given as 0%; in data set [2] it was 100%; in [3], 25%; in data set [4] it was 0%; in data set [5], 50%; in data set [6], 50%. Also, the Activity in [8] came out at 0%; in data set [9] it was 75%. The median effective dose (ED50) in data set [7] is 130 mg/kg.

On to `CC(C(=O)N1CCN(c2ccc(C(F)(F)F)cc2)CC1)N1C(=O)CCC1=O` (racemic), for which the Activity was 25% in data set [2], 0% in [3], 0% in data set [5] and 25% in data set [6].

Regarding `Cc1cccc(N2CCN(C(=O)C(C)N3C(=O)CCC3=O)CC2)c1` (racemic), the Activity in [1] is listed as 0%; in data set [2] it was 100%; in [3], 0%; in data set [4] it was 0%; in data set [5] it was 0%; in data set [6] it was 50%. The Activity in [8] and in data set [9] was 0% throughout.

For the molecule `COc1cccc(N2CCN(C(=O)C(C)N3C(=O)CCC3=O)CC2)c1` (racemic), the Activity in [1] is 0%; in data set [2], 75%; in data set [3] it was 0%; in [4], 0%; in [5], 0%; in data set [6], 50%. The figures for the Activity in [8] and in data set [9] were 0% and 25%, respectively.

Regarding `CC(C(=O)N1CCOCC1)N1C(=O)CCC1=O` (racemic), the Activity in data set [2], in [3], in data set [5] and in [6] was 0% in each case.

Consider `CCC(C(=O)N1CCN(c2ccccc2)CC1)N1C(=O)CCC1=O` (racemic), for which the Activity in [1] turned out to be 25%; in [2], 75%; in data set [3], 75%; in data set [4], 0%; in data set [5] it was 25%; in data set [6], 75%. For the same molecule, the Activity in data set [8] is given as 0%; in data set [9], 25%. Also, the ED50 in [7] is 149 mg/kg.

For `CCC(C(=O)N1CCN(c2ccccc2Cl)CC1)N1C(=O)CCC1=O` (racemic), the Activity in data set [2] amounted to 50%; in [3], 50%; in data set [5], 0%; in data set [6], 25%.

On to `CCC(C(=O)N1CCN(c2cccc(Cl)c2)CC1)N1C(=O)CCC1=O` (racemic), for which the Activity is 50% in [1]; 75% in data set [2]; 100% in data set [3]; 0% in data set [4]; 25% in data set [5]; 50% in data set [6]. The values for the Activity in [8] and in data set [9] were 0% and 50%, respectively. In addition, the ED50 in data set [10] is 138 mg/kg.

For `CCC(C(=O)N1CCN(c2ccc(Cl)cc2)CC1)N1C(=O)CCC1=O` (racemic), the Activity in data set [2] is 0%; in data set [3], 25%; in [5], 25%; in data set [6], 0%.

Take `CCC(C(=O)N1CCN(c2ccccc2F)CC1)N1C(=O)CCC1=O` (racemic): the Activity in data set [1] turned out to be 0%; in data set [2], 100%; in data set [3], 50%; in [4], 0%; in data set [5], 0%; in data set [6], 100%. For the same molecule, the Activity in data set [8] and in data set [9] was 0% throughout.

Take `CCC(C(=O)N1CCN(c2cccc(F)c2)CC1)N1C(=O)CCC1=O` (racemic): the Activity was determined as 0% in [1]; 75% in data set [2]; 75% in data set [3]; 0% in data set [4]; 0% in data set [5]; 100% in [6]. For the same molecule, the Activity in [8] and in data set [9] was 0% in each case.

For `CCC(C(=O)N1CCN(c2ccc(F)cc2)CC1)N1C(=O)CCC1=O` (racemic), the Activity in data set [2] was 0%; in data set [3], 25%; in data set [5], 0%; in data set [6], 25%.

Take `CCC(C(=O)N1CCN(c2ccccc2C(F)(F)F)CC1)N1C(=O)CCC1=O` (racemic): the Activity in data set [2] came to 25%; in data set [3] it was 0%; in data set [5], 0%; in data set [6], 25%.

In the case of `CCC(C(=O)N1CCN(c2ccc(C(F)(F)F)cc2)CC1)N1C(=O)CCC1=O` (racemic), the Activity in [2] is on record as 25%; in [3] it was 0%; in data set [5], 0%; in data set [6] it was 0%.

With `CCC(C(=O)N1CCN(c2cccc(C)c2)CC1)N1C(=O)CCC1=O` (racemic), the Activity in [1] turned out to be 0%; in [2] it was 100%; in data set [3], 75%; in data set [4], 0%; in data set [5], 0%; in data set [6], 100%. The Activity in data set [8] is on record as 0%; in data set [9] it was 50%.

For the molecule `CCC(C(=O)N1CCN(c2cccc(OC)c2)CC1)N1C(=O)CCC1=O` (racemic), the Activity in data set [2] was 25%; in [3], 0%; in data set [5], 0%; in data set [6], 0%.

Consider `CCC(C(=O)N1CCOCC1)N1C(=O)CCC1=O` (racemic), for which the Activity in [2], in data set [3], in data set [5] and in [6] was 0% in each case.

In the case of `COC[C@@H](NC(C)=O)C(=O)NCc1ccccc1` [LACOSAMIDE], the median effective dose (ED50) in data set [11] was 6.4 mg/kg; in [12] it was more than 500 mg/kg; in data set [10], 9.4 mg/kg. In addition, the “Ratio TD50/ED50” value in data set [13] worked out at 3.6; in data set [15], 5.26. Further, the TD50 at 0.5 h in data set [14] was 33.7 mg/kg.

Turning to `CCCC(CCC)C(=O)O` [VALPROIC ACID], the ED50 in [11] is 130 mg/kg.

Values taken from ChEMBL document CHEMBL3580554, “Design, synthesis, and anticonvulsant activity of new hybrid compounds derived from 2-(2,5-dioxopyrrolidin-1-yl)propanamides and 2-(2,5-dioxopyrrolidin-1-yl)butanamides” (J Med Chem, 2015).
